Measured values from different studies.
Compare with care: the assays were run in different laboratories.
SLC6A3: Sodium-dependent dopamine transporter (SLC6A3, Homo sapiens, UniProt Q01959)
USP51: Ubiquitin carboxyl-terminal hydrolase 51 (USP51, Homo sapiens, UniProt Q70EK9)
CA12: Carbonic anhydrase 12 (CA12, Homo sapiens, UniProt O43570)
DRD3: D(3) dopamine receptor (DRD3, Homo sapiens, UniProt P35462)
PPARG: Peroxisome proliferator-activated receptor gamma (PPARG, Homo sapiens, UniProt P37231)
Lyn: Tyrosine-protein kinase Lyn (Lyn, Mus musculus, UniProt P25911)

Fc1ccc(C(c2ccc(F)cc2)c2nnnn2CCCCN2CCC(Cc3ccc(Cl)c(Cl)c3)CC2)cc1  inhibition (SLC6A3; transporter uptake; inhibitor; HEK293; 1 µM): 68.9%
Nc1cc[nH]c(=O)n1  inhibition (USP51; enzyme activity; inhibitor; 5 µM): 27%
CCOC(=O)C1CSc2[nH]c(=O)sc2C1c1cn(-c2ccccc2)nc1-c1ccc(Cl)cc1 (stereo not shown)  inhibition (CA12; enzyme activity; inhibitor; absorbance; 0.1 µM): 46.4%
O=C(c1ccccc1Cl)N1CCN(CCNc2cc(=O)oc3ccccc23)CC1  inhibition (DRD3; enzyme activity; inhibitor; 10 µM): -5.2%
CCOC(=O)C1CSc2[nH]c(=O)sc2C1c1cn(-c2ccccc2)nc1-c1ccc(Br)cc1 (stereo not shown)  inhibition (CA12; enzyme activity; inhibitor; absorbance; 100 µM): 92.1%
COc1cc(NC(C)=O)c(Cl)cc1C(=O)Nc1nccs1  inhibition (PPARG; cell-free assay; 10 µM): 31.6%
CN(C)C1CCN(CC#Cc2nn(C3CCCC3)c3nc(NCc4ccccc4)ncc23)C1 (stereo not shown)  inhibition (Calcium/calmodulin-dependent protein kinase type IV (CAMK4, Homo sapiens, UniProt Q16566); enzyme activity; inhibitor; FRET; 10 µM): 23%
O=C(CN1CCN(c2ccc(F)cc2)CC1)Nc1cc(Cl)cc(Cl)c1  inhibition (DRD3; enzyme activity; inhibitor; 10 µM): -6.1%
c1ccc(CCC2CCN(CCCn3nnnc3C(c3ccccc3)c3ccccc3)CC2)cc1  inhibition (SLC6A3; transporter uptake; inhibitor; HEK293; 1 µM): 68.3%
CCN(CC)CCNC(=O)c1c(C)[nH]c(/C=C2\C(=O)Nc3ccc(F)cc32)c1C  inhibition (Lyn; enzyme activity; inhibitor; 10 µM): 98%
CCOC(=O)C1CSc2[nH]c(=O)sc2C1c1cn(-c2ccccc2)nc1-c1ccccc1 (stereo not shown)  inhibition (CA12; enzyme activity; inhibitor; absorbance; 10 µM): 72.5%
COc1ccccc1O  inhibition (USP51; enzyme activity; inhibitor; 5 µM): 0%
Fc1ccc(C(c2ccc(F)cc2)c2nnnn2CCCCN2CCC(CCCc3ccccc3)CC2)cc1  inhibition (SLC6A3; transporter uptake; inhibitor; HEK293; 1 µM): 53.4%
CC(=O)O[C@H]1[C@H](O[C@@H]2[C@@H](O)[C@@H](O)[C@H](Oc3c(-c4ccc(O)cc4)oc4cc(O)cc(O)c4c3=O)O[C@H]2C)O[C@H](CO)[C@@H](O)[C@@H]1O  inhibition (Aromatase (CYP19A1, Homo sapiens, UniProt P11511); enzyme activity; inhibitor; 20 µg/mL): 58%
O=C(c1ccc(Cl)cc1)N(Cc1ccccc1)C1CCCCC1  inhibition (PPARG; cell-free assay; 10 µM): 14.6%
CCOC(=O)C1CSc2[nH]c(=O)sc2C1c1cn(-c2ccccc2)nc1-c1ccc(OC)cc1 (stereo not shown)  inhibition (CA12; enzyme activity; inhibitor; absorbance; 10 nM): 17.1%
CNc1cc(Oc2cc(C(=O)Nc3cc(N4CCN(C)CC4)cc(C(F)(F)F)c3)ccc2C)ncn1  inhibition (Serine/threonine-protein kinase ATR (ATR, Homo sapiens, UniProt Q13535); target engagement in cells; inhibitor; chemoproteomics; Huh-7; 1 µM): -18%
COc1ccc([C@@H]2CC(=O)c3c(O)cc(O[C@@H]4O[C@H](CO[C@@H]5O[C@@H](C)[C@H](O)[C@@H](O)[C@H]5O)[C@@H](O)[C@H](O)[C@H]4O)cc3O2)cc1O  inhibition (USP51; enzyme activity; inhibitor; 5 µM): 30%
Cc1ccc(Nc2nccc(N(C)c3ccc4c(C)n(C)nc4c3)n2)cc1S(N)(=O)=O  inhibition (Lyn; enzyme activity; inhibitor; 0.3 µM): 66%
C=C1C[C@@]2(O)O[C@@]3(C[C@H]2C(C)C)[C@@H](C)CC[C@@H]13  inhibition (USP51; enzyme activity; inhibitor; 5 µM): 11%
CC(O)c1ccc(-c2ccc(CNCCc3ccc(S(N)(=O)=O)cc3)o2)cc1 (stereo not shown)  inhibition (DRD3; enzyme activity; inhibitor; 10 µM): -9.5%
Clc1ccc(C(c2ccccc2)c2nnnn2CCCN2CCC(Cc3ccccc3)CC2)cc1 (stereo not shown)  inhibition (SLC6A3; transporter uptake; inhibitor; HEK293; 1 µM): 93.8%
CNC(=O)c1cc(Oc2ccc(NC(=O)Nc3ccc(Cl)c(C(F)(F)F)c3)cc2)ccn1  inhibition (Lyn; enzyme activity; inhibitor; 10 µM): 95%
Fc1ccc(C(c2ccc(F)cc2)c2nnnn2CCCCN2CCN(Cc3ccccc3)CC2)cc1  inhibition (SLC6A3; transporter uptake; inhibitor; HEK293; 1 µM): 95.7%
Cc1ccc(C(C)C)c(OCC(O)CN2CCN(c3ccccc3F)CC2)c1 (stereo not shown)  inhibition (DRD3; enzyme activity; inhibitor; 10 µM): 20.4%
CC(C)=CCC[C@](C)(O)[C@H]1CC[C@]2(C)[C@@H]1[C@H](O)C[C@@H]1[C@@]3(C)CC[C@H](O[C@@H]4O[C@H](CO)[C@@H](O)[C@H](O)[C@H]4O[C@@H]4O[C@H](CO)[C@@H](O)[C@H](O)[C@H]4O)C(C)(C)[C@@H]3CC[C@]12C  inhibition (USP51; enzyme activity; inhibitor; 5 µM): 0%
COc1ccc(CCN2C(=O)CC(N3CCN(c4ccc(Cl)cc4)CC3)C2=O)cc1OC (stereo not shown)  inhibition (DRD3; enzyme activity; inhibitor; 10 µM): -14.6%
c1ccc(C2CCN(CCCCn3nnnc3C(c3ccccc3)c3ccccc3)CC2)cc1  inhibition (SLC6A3; transporter uptake; inhibitor; HEK293; 1 µM): 93.9%
COc1ccc(C(C)=O)c(O)c1  inhibition (USP51; enzyme activity; inhibitor; 5 µM): 18%
O=C1NC(=S)C(=Cc2cn(-c3ccccc3)nc2-c2ccc(Br)cc2)S1  inhibition (CA12; enzyme activity; inhibitor; absorbance; 1 µM): 32.3%
CC(C)c1ccccc1OCCOCC(O)CN1CCN(c2cccc(C(F)(F)F)c2)CC1 (stereo not shown)  inhibition (DRD3; enzyme activity; inhibitor; 10 µM): 14.3%
N#CC1CSc2[nH]c(=O)sc2C1c1cn(-c2ccccc2)nc1-c1ccc(Br)cc1 (stereo not shown)  inhibition (CA12; enzyme activity; inhibitor; absorbance; 1 µM): 61.5%
NS(=O)(=O)c1ccc(CCNCc2cccc3ccccc23)cc1  inhibition (DRD3; enzyme activity; inhibitor; 10 µM): 39.3%
CCOC(=O)C1CSc2[nH]c(=O)sc2C1c1cn(-c2ccccc2)nc1-c1ccc(C)cc1 (stereo not shown)  inhibition (CA12; enzyme activity; inhibitor; absorbance; 10 µM): 83.1%
O=C(Nc1ccc(S(=O)(=O)N2CCC(Cl)CC2)cc1)c1ccc([N+](=O)[O-])o1  inhibition (Sodium- and chloride-dependent GABA transporter 1 (Slc6a1, Rattus norvegicus, UniProt P23978); ligand displacement; radioligand; 10 µM): 17%
Nc1[nH]cnc2ncnc1-2  inhibition (USP51; enzyme activity; inhibitor; 5 µM): 33%
Clc1ccc(C(c2ccccc2)c2nnnn2CCCCN2CCN(CC=Cc3ccccc3)CC2)cc1 (stereo not shown)  inhibition (SLC6A3; transporter uptake; inhibitor; HEK293; 1 µM): 82.2%
O=c1ccc2cc3ccoc3cc2o1  inhibition (USP51; enzyme activity; inhibitor; 5 µM): 0%
C=CCn1c(SCC(=O)NC2=NN(c3ccccc3)C(=O)C2)nnc1-c1cccs1  inhibition (DRD3; enzyme activity; inhibitor; 10 µM): -4.7%
Clc1ccc(C(c2ccccc2)c2nnnn2CCCN2CCC(CCc3ccccc3)CC2)cc1 (stereo not shown)  inhibition (SLC6A3; transporter uptake; inhibitor; HEK293; 1 µM): 78.4%
